Source: PubChem (Johns Hopkins Ion Channel Center)
Sampled rows, rich in hits. Any-hit rate of the full collection: about 3.1%.
hERG protect = hERG (human) protection from proarrhythmic block; Q12809; CHO-hERG, FluxOR thallium flux, dofetilide IC70 present; activation (rescue from dofetilide block), less the hit threshold, % at 10 µM; 0.51% of 310,000 active;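 active = activation above the mean of controls blocked by dofetilide plus 5 SD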;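 note: thallium influx through hERG after potassium depolarization seen as dye fluorescence rise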
Target sequence (Q12809 whole entry, looked up): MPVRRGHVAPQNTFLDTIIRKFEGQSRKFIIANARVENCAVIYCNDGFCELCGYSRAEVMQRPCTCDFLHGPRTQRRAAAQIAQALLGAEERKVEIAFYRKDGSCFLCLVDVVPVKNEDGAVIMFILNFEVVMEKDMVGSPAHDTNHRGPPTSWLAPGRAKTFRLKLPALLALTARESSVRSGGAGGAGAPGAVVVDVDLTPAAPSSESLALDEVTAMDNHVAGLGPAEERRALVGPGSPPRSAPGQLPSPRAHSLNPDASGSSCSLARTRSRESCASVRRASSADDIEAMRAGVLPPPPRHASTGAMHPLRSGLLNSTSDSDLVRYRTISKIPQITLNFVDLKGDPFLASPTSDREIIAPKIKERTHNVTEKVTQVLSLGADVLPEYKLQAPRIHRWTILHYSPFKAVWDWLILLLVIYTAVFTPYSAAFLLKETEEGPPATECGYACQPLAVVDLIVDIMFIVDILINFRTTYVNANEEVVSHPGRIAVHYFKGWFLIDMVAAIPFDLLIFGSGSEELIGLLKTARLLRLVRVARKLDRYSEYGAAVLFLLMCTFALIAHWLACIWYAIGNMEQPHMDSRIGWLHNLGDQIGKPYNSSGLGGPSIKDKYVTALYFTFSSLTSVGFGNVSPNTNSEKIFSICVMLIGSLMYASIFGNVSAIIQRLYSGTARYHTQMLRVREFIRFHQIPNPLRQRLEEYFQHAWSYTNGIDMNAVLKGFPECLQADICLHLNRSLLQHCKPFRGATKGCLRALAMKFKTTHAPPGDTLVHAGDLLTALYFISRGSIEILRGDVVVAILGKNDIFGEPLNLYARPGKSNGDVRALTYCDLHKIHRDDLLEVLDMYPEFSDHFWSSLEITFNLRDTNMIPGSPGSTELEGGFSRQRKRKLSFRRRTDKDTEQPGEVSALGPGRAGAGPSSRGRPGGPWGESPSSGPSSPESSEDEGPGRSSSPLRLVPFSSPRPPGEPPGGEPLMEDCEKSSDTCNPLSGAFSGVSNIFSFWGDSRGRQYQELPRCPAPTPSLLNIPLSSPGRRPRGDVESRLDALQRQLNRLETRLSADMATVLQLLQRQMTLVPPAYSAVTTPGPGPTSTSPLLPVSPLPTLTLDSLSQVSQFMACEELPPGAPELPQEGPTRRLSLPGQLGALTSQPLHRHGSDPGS
KCNQ1 pot = human KCNQ1 channel potentiation or activation. 0.35% of 310,000 active. AID 2648. P51787. CHO-K1 KCNQ1, thallium flux FluxOR fluorescence; stronger effect = higher value. B-score at 10 µM;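 active = fluorescence ratio B-score, a plate-corrected score, at least three library SD, with initial intensity B-score within 5 SD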
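Assay system: CHO-K1 cells stably expressing KCNQ1. Medium: assay buffer for compound exposure, DMSO matched across wells. Timing: 37 °C overnight plating, 90-min dark dye load, 20-min compound pretreatment. Signal: kinetic FluxOR fluorescence, 10 s baseline plus 110 s post-stimulus.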
KCNK3 inh = human KCNK3 channel inhibition, primary screen. CHO-KCNK3 thallium flux, FluxOR fluorescence; stronger effect = lower value. B-score at 10 µM. 0.84% of 340,000 active;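 active = B-score under library mean minus 4 SD, starting fluorescence ratio at most library mean plus 5 SD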;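 note: more negative B-score means stronger inhibition of thallium flux through KCNK3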
KCNQ1 inh = human KCNQ1 channel inhibition; P51787; CHO-K1 KCNQ1, FluxOR thallium flux fluorescence; stronger effect = higher value; B-score at 10 µM; 1.3% of 310,000 active;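 active = compounds whose thallium flux B-score, printed positive for inhibition, exceeds three library SD while starting fluorescence stays within three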;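 note: channel opened by potassium depolarization with thallium stimulus after 20 min compound exposure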
KCNK9 inh = blocks the human KCNK9 two-pore domain potassium channel. B-score at 10 µM. 1.2% of 310,000 active. AID 488922. HEK293 KCNK9, FluxOR thallium flux fluorescence; stronger effect = lower value;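 active = ratio B-score over 3 SD below the library mean, with starting fluorescence within 5 SD of its mean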;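 note: negative B-score means less thallium flux so channel inhibition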
KCNK3 confirm = confirmation of human KCNK3 two-pore domain potassium channel inhibitors. 99% of 2,400 active. shares compounds with KCNK3 inh. ratio percent of control, % at 10 µM. CHO-KCNK3 thallium flux, FluxOR fluorescence; 0% buffer, 100% carvedilol maximal block. AID 651638;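 active = ratio percent of control, averaged over triplicates, above buffer control mean plus 5 SD, cut at about 64% in these data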;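 note: ratio is the fluorescence rise from min to max over baseline after thallium stimulus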
KCNK3 noninduced = counter-screen for KCNK3 inhibitors: effect in non-induced cells. shares compounds with KCNK3 inh. non-induced KCNK3 parental cells, FluxOR thallium flux; stronger effect = lower value. thallium flux ratio (lower = more inhibition) at 10 µM. 40% of 2,400 active. AID 651747;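 active = thallium flux ratio, averaged over three wells, more than 5 SD below the buffer control mean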;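 note: host cells are CHO cells without KCNK3 induction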
Large screens that a line does not name were inactive (follow-up assays come after a bar, where shown).

O=C1CC2(CCN(C(=O)c3cccc(Br)c3)CC2)Oc2ccccc21	none
O=C(Nc1ccccc1)N(CCN1CCOCC1)Cc1cccc(Cl)c1	KCNK3 inh -11.6 | KCNK3 confirm 94.0 | KCNK3 noninduced inactive
O=C(O)c1cccc2c1C(=O)c1ccc(-c3ccc(Cl)c(C(F)(F)F)c3)cc1S2(=O)=O	none (no result: hERG protect, KCNQ1 pot, KCNQ1 inh, KCNK9 inh)
COc1ccc(C2/C=C\CN(C(=O)OCC3c4ccccc4-c4ccccc43)CC(=O)N2Cc2cccc(F)c2)cc1 (stereo unspecified)	none (no result: hERG protect, KCNQ1 pot, KCNQ1 inh, KCNK9 inh)
Cc1ccc(-c2cc(-c3ccccc3)nc(Cl)n2)cc1	KCNK3 inh -10.8 | KCNK3 confirm 130.3 | KCNK3 noninduced 0.115
C=CCc1c(C)nc(-c2ccccc2)nc1N/N=C/c1ccncc1	none
CCC(C)Oc1cccc(C(=O)Nc2ccccc2N2CCOCC2)c1 (stereo unspecified)	KCNK3 inh -9.8 | KCNK3 confirm 125 | KCNK3 noninduced 0.15
CN1C(=S)SC(C)(C)C1N(O)C(=O)Nc1ccc(Cl)cc1 (stereo unspecified)	none
O=S(=O)(NCC(c1ccco1)N1CCc2ccccc2C1)c1ccc(Br)cc1 (stereo unspecified)	KCNK3 inh -8.7 | KCNK3 confirm 114 | KCNK3 noninduced inactive
O=S(=O)(c1ccccc1Br)N(CC(O)COCc1ccccc1)C1CC1 (stereo unspecified)	none (no result: hERG protect, KCNQ1 pot, KCNQ1 inh, KCNK9 inh)
OC(Cn1cnnc1)c1ccccc1 (stereo unspecified)	none
COc1cccc(CN(C)C(=O)c2ccccc2Sc2ccccc2C#N)c1OC	KCNK3 inh -8.7 | KCNK3 confirm 98 | KCNK3 noninduced inactive
COc1ccccc1N1CCN(C(=O)CN2C(=O)c3cccc4cccc(c34)C2=O)CC1	none
COc1nc2ccccc2nc1N1CCN(c2ccc(F)cc2)CC1	KCNK3 inh -9.82 | KCNK3 confirm 112.7 | KCNK3 noninduced inactive
COc1ccccc1C(=O)NCCC(=O)N1CCCC(C(F)(F)F)C1 (stereo unspecified)	KCNK3 inh -9.5 | KCNK3 confirm 77 | KCNK3 noninduced inactive
COC(=O)c1ccc2c(c1)C(C)(C)C(/C=C/c1ccc(OC)c(OC)c1OC)=[N+]2C	KCNK3 inh -12, KCNQ1 inh 7 | KCNK3 confirm 117 | KCNK3 noninduced 0.09
CCOC(=O)[C@@H]1[C@H]2COc3ccc(Br)cc3[C@H]2N2C(=O)N(c3ccc(C(F)(F)F)cc3)C(=O)[C@]12C	none (no result: hERG protect, KCNQ1 pot, KCNQ1 inh, KCNK9 inh)
Nc1nonc1-n1nnc(C(=O)N/N=C/c2cc(Br)ccc2O)c1CNc1ccccc1	KCNK3 inh -10 | KCNK3 confirm 82 | KCNK3 noninduced inactive
Cc1[nH]c2ccccc2c1CCN(Cc1cccnc1)C(=S)Nc1ccc(F)cc1	KCNK3 inh -10 | KCNK3 confirm 92 | KCNK3 noninduced 0.15
CCC(c1nnnn1Cc1ccccc1)N1CCN(C(=O)c2ccco2)CC1 (stereo unspecified)	KCNK3 inh -12 | KCNK3 confirm 72 | KCNK3 noninduced inactive
O=C(COc1ccc(F)cc1Cl)NC1CCCCCC1	none (no result: hERG protect, KCNQ1 pot, KCNQ1 inh, KCNK9 inh)
CCOc1ccc(S(=O)(=O)N2CCCC(C(=O)N3CCOCC3)C2)cc1C (stereo unspecified)	none
CCOc1ccc2c(S(=O)(=O)O)cccc2c1[N+](=O)[O-]	none (no result: hERG protect, KCNQ1 pot, KCNQ1 inh, KCNK9 inh)
O=C(Nc1ccccc1N1CCN(c2ccccc2)CC1)c1ccccc1	KCNK3 inh -9.5 | KCNK3 confirm 113 | KCNK3 noninduced 0.13
CCC(C(=O)NCCC1=CCCCC1)n1nc(C)c2c(C)n(-c3ccccc3)nc2c1=O (stereo unspecified)	KCNK3 inh -8.8 | KCNK3 confirm 89.3 | KCNK3 noninduced inactive
CC1CN=C(NC(=O)c2cccc([N+](=O)[O-])c2)S1 (stereo unspecified)	none
CCOc1cc(C(=O)Nc2ccc(S(=O)(=O)NC3=NCCCCC3)cc2)cc(Br)c1OC	none
CCOC(=O)C1=NN(C(=O)Cc2ccccc2)C(O)(c2ccc(Cl)cc2)C1 (stereo unspecified)	none
Cc1nnc(SCC(=O)NCC2CCCO2)n1Cc1ccccc1 (stereo unspecified)	none (no result: hERG protect, KCNQ1 pot, KCNQ1 inh, KCNK9 inh)
CCC(=NCc1ccco1)c1c(C(F)(F)F)[nH]n(-c2nc3ccccc3s2)c1=O	KCNK3 inh -9 | KCNK3 confirm 114 | KCNK3 noninduced inactive
O=c1sc2ccccc2n1COc1ccc(Cl)cc1	KCNK3 inh -9.1 | KCNK3 confirm 124 | KCNK3 noninduced 0.15
O=C(N=C1SC2CS(=O)(=O)CC2N1c1ccc(Cl)cc1Cl)C1CC1 (stereo unspecified)	none
COc1ccccc1OCCCn1c(=O)oc2ccc(C)cc21	none
COc1ccc(NC2CCCN(C(=O)c3oc(C)cc3C)C2)cc1OC (stereo unspecified)	none
COc1ccccc1CN1CC(C(=O)NCCc2ncccc2C)CCC1=O (stereo unspecified)	none
O=C(N/N=C/c1ccccc1F)c1cccc(NC(=O)c2ccccc2Cl)c1	KCNK3 inh -8.8 | KCNK3 confirm 107 | KCNK3 noninduced 0.16
O=C(COc1c(Cl)cccc1Cl)Nc1ccccc1N1CCCC1	KCNK3 inh -9.1 | KCNK3 confirm 121 | KCNK3 noninduced 0.13
Cc1cc(C)c2oc(C(=O)NC3CCS(=O)(=O)C3)cc(=O)c2c1 (stereo unspecified)	none
COc1ccccc1N(C)S(=O)(=O)c1ccc(C)c(C(=O)NCc2ccccn2)c1	none (no result: hERG protect, KCNQ1 pot, KCNQ1 inh, KCNK9 inh)
O=C1CC(C(=O)N2CCN(S(=O)(=O)c3cccc(F)c3)CC2)CN1Cc1ccccc1Cl (stereo unspecified)	none
O=C(CSc1ccc(Cl)cc1Cl)N1CCC(c2nc3ccccc3s2)CC1	KCNK3 inh -14.7 | KCNK3 confirm 123.7 | KCNK3 noninduced inactive
Cc1cc(NC(=O)CSc2nc(CCC3CCCC3)nc3ccccc23)no1	none
CCCCCSc1nc(N2CCOCC2)c2c(c1C#N)CC(C)(C)OC2	KCNK3 inh -9 | KCNK3 confirm 105 | KCNK3 noninduced 0.15
CC(Sc1nnnn1C)C(=O)Nc1cc(S(=O)(=O)N2CCCCC2)ccc1Cl (stereo unspecified)	none (no result: hERG protect, KCNQ1 pot, KCNQ1 inh, KCNK9 inh)
COc1ccc(O[C@@H]2O[C@H](COC(C)=O)[C@@H](OC(C)=O)[C@H](OC(C)=O)[C@H]2NC(C)=O)cc1	none
Cc1cccc(C)c1OCc1cc(C(=O)N2CCN(Cc3nccn3C)CC2)no1	none
CCn1cnnc1SCC(=O)Nc1ccccc1C(=O)NC1CC1	none (no result: hERG protect, KCNQ1 pot, KCNQ1 inh, KCNK9 inh)
CN1CCc2c(sc(NC(=O)c3cc4cc([N+](=O)[O-])ccc4s3)c2C(N)=O)C1	none (no result: KCNK3 inh)
O=Nc1c(O)n(Cc2ccc(Cl)cc2)c2ccccc12	none
O=C(N/N=C/c1cn(-c2ccccc2)nc1-c1cccnc1)c1ccccc1	KCNK3 inh -9.51 | KCNK3 confirm 98.0 | KCNK3 noninduced inactive
O=C(Nc1cccc(NC(=O)c2ccccc2Cl)c1)c1ccco1	KCNK3 inh -8.7 | KCNK3 confirm 98 | KCNK3 noninduced inactive
